Data taken from publication PMC11335262 (Cellular and Molecular Life Sciences: CMLS, 2024).

Assays:
[1] = molecular target: α9α10^α9TM2TM3loop (Rattus norvegicus, UniProt P43144+Q9JLB5, A292S/P291A/S288I/S294N); assay: ACh-evoked currents, two-electrode voltage-clamp in X. laevis oocytes; format: cell-based; details: prolonged (1 min) ACh application
[2] = test system: α9E202Qα10; assay: ACh-evoked currents, two-electrode voltage-clamp in X. laevis oocytes; format: cell-based, rat; details: 1 mM ACh; α9E202Qα10 mutant receptor
In short: (§1)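 Rat subunit cRNAs (0.01–1.0 ng in 50 nl water, 1:1 molar ratio when co-injected) were injected into stage V–VI X. laevis oocytes kept in Barth's solution at 18 °C. Oocytes were preloaded 3 h with 100 µM BAPTA-AM.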

[3] = molecular target: α9α10 nAChR (Rattus norvegicus, UniProt P43144+Q9JLB5); details: prolonged ACh application; cited from earlier work
[4] = test system: α9E72Qα10; assay: ACh-evoked currents, two-electrode voltage-clamp in X. laevis oocytes; format: cell-based, rat; details: 1 mM ACh; α9E72Qα10 mutant receptor
In short: as §1

[5] = test system: α9^α10TM2TM3loop; assay: as above; format: cell-based, rat; details: 1 mM ACh; α9^α10TM2TM3loop injected alone or co-injected with α9
In short: as §1

[6] = test system: homomeric α9 nAChR; details: cited from earlier work

Chain of α9α10 nAChR (P43144 26-479): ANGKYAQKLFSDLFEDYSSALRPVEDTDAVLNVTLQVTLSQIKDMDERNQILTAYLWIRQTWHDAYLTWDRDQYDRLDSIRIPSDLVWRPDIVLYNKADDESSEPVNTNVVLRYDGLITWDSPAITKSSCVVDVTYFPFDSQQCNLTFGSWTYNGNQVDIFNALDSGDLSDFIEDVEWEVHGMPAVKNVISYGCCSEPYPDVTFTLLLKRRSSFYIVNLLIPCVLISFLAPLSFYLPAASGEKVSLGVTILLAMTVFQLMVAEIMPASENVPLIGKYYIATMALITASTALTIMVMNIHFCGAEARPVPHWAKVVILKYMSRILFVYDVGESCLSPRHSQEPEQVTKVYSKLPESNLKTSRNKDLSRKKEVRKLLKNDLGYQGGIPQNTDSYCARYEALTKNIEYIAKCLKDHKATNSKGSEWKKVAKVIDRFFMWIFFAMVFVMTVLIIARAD
Chain of α9α10 nAChR (Q9JLB5 25-447): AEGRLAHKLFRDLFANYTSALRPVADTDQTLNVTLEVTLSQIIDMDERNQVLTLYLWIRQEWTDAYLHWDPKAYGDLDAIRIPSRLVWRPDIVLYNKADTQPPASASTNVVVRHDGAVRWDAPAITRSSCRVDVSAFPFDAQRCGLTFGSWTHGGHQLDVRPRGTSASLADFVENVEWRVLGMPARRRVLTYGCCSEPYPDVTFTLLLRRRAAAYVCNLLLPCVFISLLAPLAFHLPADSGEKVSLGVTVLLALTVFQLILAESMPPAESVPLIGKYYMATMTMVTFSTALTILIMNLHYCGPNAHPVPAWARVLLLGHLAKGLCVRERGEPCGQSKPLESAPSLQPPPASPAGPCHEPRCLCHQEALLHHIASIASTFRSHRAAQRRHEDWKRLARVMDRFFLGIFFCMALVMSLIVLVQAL
Chain of α9α10^α9TM2TM3loop (P43144 26-479, stated change not applied): as the sequence (P43144 26-479) above
Chain of α9α10^α9TM2TM3loop (Q9JLB5 25-447 S288I/P291A/A292S/S294N): as the sequence (Q9JLB5 25-447) above, with S264I, P267A, A268S, S270N counted along it

SMILES: CC(=O)OCC[N+](C)(C)C [ACh, Acetylcholine]
- remaining current after 20 s of the peak response to ACh [1]: 61.9 ± 4.6%
- response to ACh (in words) [2]: failed to respond
- remaining current after 20 s of the peak response to ACh [3]: 57.1 ± 4.3%
- response to ACh (in words) [4]: failed to respond
- response to ACh (in words) [5]: did not render functional receptors
- maximal amplitude of responses ([6]; 100 µM ACh, absence of extracellular Ca^2+): 182 ± 20 nA
- EC50 ([6]; ACh concentration-response, ref 45 (Verbitsky et al. 2000)): 11.4 ± 0.8 µM
- remaining current after 20 s of the peak response to ACh ([6]; prolonged application of a high ACh concentration): 94.9 ± 1.6%
